For 24 compounds, IC50 and inhibition results are on record in ChEMBL document CHEMBL1154219, “New Ras CAAX mimetics: design, synthesis, antiproliferative activity, and RAS prenylation inhibition” (Bioorg Med Chem Lett, 2009).

A short description of experiment [1]: Antiproliferative activity against HSMC after 72 hrs. The conditions noted are these: Homo sapiens. The class given is functional. Put shortly:
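Human aortic SMCs seeded at 8 × 10⁴ cells per 35 mm dish in DMEM with 10% FCS. After 24 h, switched to 0.4% FCS for 72 h to arrest growth. Then refed with 10% FCS with or without compound (DMSO, final ≤0.5%) for 72 h at 37 °C. Cells trypsinized and counted by Coulter counter. IC50 obtained by linear regression of log concentration versus logit.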

Experiment [2] can be described thus: Inhibition of Ras protein protein prenylation in HSMC assessed as unprenylated Ras accumulation after 72 hrs by Western blot analysis. Set-up: species or system Homo sapiens. Put shortly: (§1)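 Human aortic SMCs seeded at 4 × 10⁵ cells per 60 mm dish. Growth-arrested in 0.4% FCS for 72 h, then exposed to compound in 10% FCS for 72 h at 37 °C (DMSO ≤0.5%). Cells lysed on ice in Tris pH 7.5/NaCl/NP-40 buffer with protease inhibitors; lysates cleared, protein measured by BCA. SDS-PAGE under reducing conditions, anti-Ras immunoblot, ECL detection. Unprenylated Ras seen as the slower-migrating band.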

The species entered for experiment [3] is Homo sapiens. In words: Inhibition of Ras protein protein prenylation in HSMC assessed as unprenylated Ras accumulation at 25 uM after 72 hrs by Western blot analysis. Put shortly:
as §1

The species named for experiment [4] is Homo sapiens. In words: Inhibition of Ras protein protein prenylation in HSMC assessed as unprenylated Ras accumulation at 50 uM after 72 hrs by Western blot analysis. Put shortly: as §1
For experiment [5], the species on record is Homo sapiens. In words: Inhibition of Ras protein protein prenylation in HSMC assessed as unprenylated Ras accumulation at 10 uM after 72 hrs by Western blot analysis. Put shortly: as §1
For experiment [6], the species on record is Homo sapiens. In words: Inhibition of Ras protein protein prenylation in HSMC assessed as unprenylated Ras accumulation at 75 uM after 72 hrs by Western blot analysis. Put shortly: as §1

The source made the active and inactive calls. The rule behind the calls is not given here.

For `COC(=O)[C@H](CCSC)NC(=O)c1ccc(OC[C@H]2COc3ccccc3O2)cc1-c1ccccc1C`, the IC50 in experiment [1] stood at 6.6 µM; in experiment [2] it was 2.8 µM.
`COC(=O)[C@H](CCSC)NC(=O)c1ccc(C(=O)NC[C@H]2COc3ccccc3O2)cc1-c1ccccc1OC` had an IC50 in experiment [1] of 252 µM.
On to `COC(=O)CNC(=O)c1ccc(OC[C@@H]2COc3ccccc3O2)cc1-c1ccccc1C`, for which the IC50 in experiment [1] stood at 0.7 µM. Further, the inhibition result in the experiment listed under Homo sapiens [3] and in the experiment filed under Homo sapiens [4] was “inactive” throughout.
`COC(=O)[C@H](CC(C)C)NC(=O)c1ccc(C(=O)NC[C@@H]2COc3ccccc3O2)cc1-c1ccccc1C` gave an IC50 in experiment [1] of 88 µM.
The same measure, in the same setting: to `COC(=O)[C@H](CCSC)NC(=O)c1ccc(C(=O)NC[C@@H]2COc3ccccc3O2)cc1-c1ccccc1OC` belongs 647 µM.
Compound `COC(=O)[C@H](CC(C)C)NC(=O)c1ccc(OC[C@@H]2COc3ccccc3O2)cc1-c1ccccc1OC` registered an IC50 in experiment [1] of 17 µM. Besides, the inhibition result in the experiment filed under Homo sapiens [5] and in the experiment listed under Homo sapiens [4] was “inactive” each time.
For the compound `COC(=O)CNC(=O)c1ccc(C(=O)NC[C@@H]2COc3ccccc3O2)cc1-c1ccccc1C`, it took 89 µM to reach half-maximal inhibition in experiment [1] (IC50).
In experiment [1], `COC(=O)[C@H](CC(C)C)NC(=O)c1ccc(OC[C@H]2COc3ccccc3O2)cc1-c1ccccc1C` came in with an IC50 of 3 µM. Also, the inhibition entry in the experiment listed under Homo sapiens [5] and in the experiment listed under Homo sapiens [4] was “inactive” each time.
On to `COC(=O)[C@H](CCSC)NC(=O)c1ccc(OC[C@@H]2COc3ccccc3O2)cc1-c1ccccc1OC`, for which the IC50 in experiment [1] was found to be 204 µM.
For the compound `COC(=O)[C@H](CC(C)C)NC(=O)c1ccc(C(=O)NC[C@H]2COc3ccccc3O2)cc1-c1ccccc1C`, the IC50 in experiment [1] amounted to 103 µM.
Same read-out and setting: the result for `COC(=O)[C@H](CC(C)C)NC(=O)c1ccc(C(=O)NC[C@@H]2COc3ccccc3O2)cc1-c1ccccc1OC` reads 469 µM; that for `COC(=O)[C@H](CCSC)NC(=O)c1ccc(OC[C@@H]2COc3ccccc3O2)cc1-c1ccccc1C`, 193 µM.
Consider `COC(=O)CNC(=O)c1ccc(OC[C@H]2COc3ccccc3O2)cc1-c1ccccc1C`, for which the IC50 in experiment [1] is 27 µM. Also, in the experiment filed under Homo sapiens [4], the inhibition was 35%.
Turning to `COC(=O)CNC(=O)c1ccc(OC[C@@H]2COc3ccccc3O2)cc1-c1ccccc1OC`, in experiment [1], 35 µM corresponded to half-maximal inhibition (IC50). For the same compound, the inhibition entry in the experiment listed under Homo sapiens [4] and in the experiment filed under Homo sapiens [6] was “inactive” each time.
In experiment [1], `COC(=O)[C@H](CC(C)C)NC(=O)c1ccc(OC[C@H]2COc3ccccc3O2)cc1-c1ccccc1OC` showed an IC50 of 32 µM. Further, the inhibition entry in the experiment filed under Homo sapiens [3] and in the experiment filed under Homo sapiens [4] was “inactive” throughout.
In the case of `COC(=O)CNC(=O)c1ccc(OC[C@H]2COc3ccccc3O2)cc1-c1ccccc1OC`, in experiment [1], inhibition was half-maximal at 71 µM (IC50). Further, the inhibition entry in the experiment listed under Homo sapiens [4] and in the experiment listed under Homo sapiens [6] was “inactive” in each case.
In experiment [1], `COC(=O)[C@H](CCSC)NC(=O)c1ccc(C(=O)NC[C@H]2COc3ccccc3O2)cc1-c1ccccc1C` yielded an IC50 of 87 µM.
On to `COC(=O)CNC(=O)c1ccc(C(=O)NC[C@H]2COc3ccccc3O2)cc1-c1ccccc1OC`, for which the 50% inhibitory concentration (IC50) in experiment [1] amounted to 122 µM.
Same read-out and setting: the result for `COC(=O)CNC(=O)c1ccc(C(=O)NC[C@H]2COc3ccccc3O2)cc1-c1ccccc1C` reads 113 µM.
Regarding `COC(=O)[C@H](CCSC)NC(=O)c1ccc(OC[C@H]2COc3ccccc3O2)cc1-c1ccccc1OC`, the IC50 in experiment [1] is 230 µM.
In turn, `COC(=O)[C@H](CC(C)C)NC(=O)c1ccc(C(=O)NC[C@H]2COc3ccccc3O2)cc1-c1ccccc1OC` returned an IC50 in experiment [1] of 185 µM.
As for `COC(=O)[C@H](CC(C)C)NC(=O)c1ccc(OC[C@@H]2COc3ccccc3O2)cc1-c1ccccc1C`, inhibition in experiment [1] was half-maximal at 5.2 µM (IC50). Moreover, the inhibition entry in the experiment filed under Homo sapiens [3] and in the experiment filed under Homo sapiens [4] was “inactive” each time.
On to `COC(=O)CNC(=O)c1ccc(C(=O)NC[C@@H]2COc3ccccc3O2)cc1-c1ccccc1OC`, for which the IC50 in experiment [1] stood at 76 µM.
The same measure, in the same setting: to `COC(=O)[C@H](CCSC)NC(=O)c1ccc(C(=O)NC[C@@H]2COc3ccccc3O2)cc1-c1ccccc1C` belongs 533 µM.
